What was measured:
Assay type in all cases: functional
SK-MEL-5 [1] = assay: Cytotoxicity against human SK-MEL-5 cells assessed as cell growth at 1 uM after 48 hrs by sulforhodamine B assay; details: SK-MEL-5, 48 h, read-out: Activity
SK-MEL-5 [2] = assay: Cytotoxicity against human SK-MEL-5 cells assessed as cell growth at 10 uM after 48 hrs by sulforhodamine B assay; details: SK-MEL-5, 48 h, read-out: Activity
EKVX = assay: Cytotoxicity against human EKVX cells assessed as cell growth at 100 uM after 48 hrs by sulforhodamine B assay; details: read-out: Activity
Summary of the method: (§1)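 Five-dose NCI panel run at 0.01, 0.1, 1, 10 and 100 µM. Cells were in RPMI 1640 with 5% FBS and 2 mM L-glutamine, seeded at 5000–40,000 cells/well and pre-incubated 24 h. Drug was diluted from a DMSO stock into medium with 50 µg/ml gentamicin. Exposure was 48 h at 37 °C, 5% CO2. Cells were fixed with cold TCA and stained with 0.4% SRB, read at 515 nm. Percent growth came from time-zero, control and test absorbances.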

IGROV-1 [3] = assay: Cytotoxicity against human IGROV1 cells assessed as cell growth at 0.1 uM after 48 hrs by sulforhodamine B assay; details: IGROV-1, 48 h, read-out: Activity
T47D [4] = assay: Cytotoxicity against human T47D cells assessed as cell growth at 10 uM after 48 hrs by sulforhodamine B assay; details: read-out: Activity
DU-145 = assay: Cytotoxicity against human DU145 cells assessed as cell growth at 1 uM after 48 hrs by sulforhodamine B assay; details: DU-145, 48 h, read-out: Activity
Summary of the method: (§2)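 NCI-60 five-dose screen. Cells were grown in RPMI 1640 with 5% FBS and 2 mM L-glutamine and preincubated 24 h. Compound (DMSO stock) was tested at 0.01, 0.1, 1, 10 and 100 µM for 48 h at 37 °C. Cells were fixed in situ with cold TCA (final 10%) and stained with 0.4% SRB. A515 was read, and percent growth was calculated against time-zero and control plates.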

MDA-MB-435 [5] = assay: Cytotoxicity against human MDA-MB-435 cells assessed as cell growth at 0.1 uM after 48 hrs by sulforhodamine B assay; details: MDA-MB-435, 48 h, read-out: Activity
A549 = assay: Growth inhibition of human A549 cells after 48 hrs by sulforhodamine B assay; details: A549, 48 h
Summary of the method: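 Cells were in RPMI 1640 with 5% FBS and pre-incubated 24 h. Read-out was TCA fixation, SRB staining and absorbance at 515 nm. GI50 was the concentration where [(Ti−Tz)/(C−Tz)]×100 = 50, taken from log concentration vs % growth curves. It is given as ">" the top concentration when not reached.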

NCI/ADR-RES = assay: Growth inhibition of human NCI/ADR-RES cells after 48 hrs by sulforhodamine B assay
Summary of the method: (§3)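 Adherent NCI-60 lines were grown in RPMI 1640 with 5% FBS and 2 mM L-glutamine, plated at 5000–40,000 cells/well and preincubated 24 h. They were then exposed to five concentrations (0.01–100 µM, from a DMSO stock) for 48 h at 37 °C, 5% CO2. Cells were fixed with cold TCA (10% final, 60 min, 4 °C) and stained with 0.4% SRB. Dye was solubilized in 10 mM Tris base and A515 read. GI50 was derived from time-zero, control and treated absorbances.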

SNB-19 = assay: Cytotoxicity against human SNB19 cells assessed as cell growth at 10 '-5 M after 48 hrs by sulforhodamine B assay; details: SNB-19, 48 h, read-out: Activity
SK-OV-3 = assay: Cytotoxicity against human SKOV3 cells assessed as cell growth at 100 uM after 48 hrs by sulforhodamine B assay; details: SK-OV-3, 48 h, read-out: Activity
SN12C = assay: Cytotoxicity against human SN12C cells assessed as cell growth at 100 uM after 48 hrs by sulforhodamine B assay; details: read-out: Activity
MDA-MB-468 = assay: Cytotoxicity against human MDA-MB-468 cells assessed as cell growth at 0.1 uM after 48 hrs by sulforhodamine B assay; details: MDA-MB-468, 48 h, read-out: Activity
Malme-3M = assay: Cytotoxicity against human MALME-3M cells assessed as cell growth at 0.01 uM after 48 hrs by sulforhodamine B assay; details: read-out: Activity
HL-60(TB) = assay: Cytotoxicity against human HL-60(TB) cells assessed as cell growth at 0.1 uM after 48 hrs by sulforhodamine B assay; details: HL-60, 48 h, read-out: Activity
Summary of the method: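 NCI five-dose screen on the HL-60(TB) leukaemia line, grown in RPMI 1640 with 5% FBS and 2 mM L-glutamine and plated for 24 h before dosing. DMSO stocks were diluted in medium. Cells were exposed 48 h at 37 °C, then settled cells were fixed in 16% TCA (final) and stained with SRB, absorbance 515 nm. Percent growth = (Ti−Tz)/(C−Tz)×100, or (Ti−Tz)/Tz×100 when Ti<Tz.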

A498 = assay: Cytotoxicity against human A498 cells assessed as cell growth at 0.1 uM after 48 hrs by sulforhodamine B assay; details: A498, 48 h, read-out: Activity; summary of the method: as §2
UO-31 = assay: Cytotoxicity against human UO31 cells assessed as cell growth at 10 '-5 M after 48 hrs by sulforhodamine B assay; details: UO-31, 48 h, read-out: Activity
MDA-MB-435 [6] = assay: Cytotoxicity against human MDA-MB-435 cells assessed as cell growth at 10 uM after 48 hrs by sulforhodamine B assay; details: MDA-MB-435, 48 h, read-out: Activity
MDA-MB-231 = assay: Cytotoxicity against human MDA-MB-231 cells assessed as cell growth at 10 uM after 48 hrs by sulforhodamine B assay; details: MDA-MB-231, 48 h, read-out: Activity
HCC 2998 = assay: Cytotoxicity against human HCC2998 cells assessed as cell growth at 100 uM after 48 hrs by sulforhodamine B assay; details: HCC 2998, 48 h, read-out: Activity; summary of the method: as §1
TK-10 = assay: Cytotoxicity against human TK10 cells assessed as cell growth at 1 uM after 48 hrs by sulforhodamine B assay; details: TK-10, 48 h, read-out: Activity
T47D [7] = assay: Cytotoxicity against human T47D cells assessed as cell growth at 1 uM after 48 hrs by sulforhodamine B assay; details: read-out: Activity
UACC-62 = assay: Growth inhibition of human UACC62 cells after 48 hrs by sulforhodamine B assay; details: UACC-62, 48 h; for CC50: read-out: LC50 (the source's name); summary of the method: as §3
NCI-H23 = assay: Cytotoxicity against human NCI-H23 cells assessed as cell growth at 100 uM after 48 hrs by sulforhodamine B assay; details: NCI-H23, 48 h, read-out: Activity
IGROV-1 [8] = assay: Cytotoxicity against human IGROV1 cells assessed as cell growth at 0.01 uM after 48 hrs by sulforhodamine B assay; details: IGROV-1, 48 h, read-out: Activity
OVCAR-8 = assay: Cytotoxicity against human OVCAR8 cells assessed as cell growth at 10 uM after 48 hrs by sulforhodamine B assay; details: OVCAR-8, 48 h, read-out: Activity
LOX IMVI = assay: Cytotoxicity against human LOXIMVI cells assessed as cell growth at 10 '-5 M after 48 hrs by sulforhodamine B assay; details: read-out: Activity

Structure (SMILES) | growth at 1 µM (SK-MEL-5 [1]) [%] | growth at 10 µM (SK-MEL-5 [2]) [%] | growth at 100 µM (EKVX) [%] | growth at 0.1 µM (IGROV-1 [3]) [%] | growth at 10 µM (T47D [4]) [%] | growth at 1 µM (DU-145) [%] | growth at 0.1 µM (MDA-MB-435 [5]) [%] | LC50 (concentration killing 50% of cells) (A549) [µM] | TGI (A549) [µM] | GI50 (NCI/ADR-RES) [µM] | LC50 (lethal concentration, 50% net cell kill) (NCI/ADR-RES) [µM] | TGI (NCI/ADR-RES) [µM] | growth at 10 µM (SNB-19) [%] | growth at 100 µM (SK-OV-3) [%] | growth at 100 µM (SN12C) [%] | growth at 0.1 µM (MDA-MB-468) [%] | growth at 0.01 µM (Malme-3M) [%] | growth at 0.1 µM (HL-60(TB)) [%] | growth at 0.1 µM (A498) [%] | growth at 10 µM (UO-31) [%] | further results
Cc1ccc2nc(Nc3c(C)cccc3C)sc2c1 | 66 | 33 | 53 | 108 | 60 | 94 | 86 | > 100 | > 100 | 0.639 | > 100 | > 100 | 59.5 | 54 | 52 | 82 | 102 | 106 | 68 | 43.7 | growth at 10 µM (MDA-MB-435 [6]): -26%; growth at 10 µM (MDA-MB-231): 22%; growth at 100 µM (HCC 2998): 62%; growth at 1 µM (TK-10): 82%; growth at 1 µM (T47D [7]): 75%; GI50 (UACC-62): 1.15 µM; TGI (UACC-62): > 100 µM; CC50 (UACC-62): > 100 µM; growth at 100 µM (NCI-H23): 65%; growth at 0.01 µM (IGROV-1 [8]): 107%; growth at 10 µM (OVCAR-8): 67%; growth at 10 µM (LOX IMVI): 24.7%
Clc1cccc(Cl)c1Nc1nc2cccc(Cl)c2s1 | 50 | -95 | -73 | 103 | -90 | 75 | 87 | 7.47 | 2.87 | 0.531 | 6.23 | 2.15 | 13.8 | -100 | -84 | 81 | 101 | 103 | 67 | -55.1 | GI50 (A549): 1.11 µM; growth at 10 µM (MDA-MB-435 [6]): -77%; growth at 10 µM (MDA-MB-231): -93%; growth at 100 µM (HCC 2998): -64%; growth at 1 µM (TK-10): 59%; growth at 1 µM (T47D [7]): 46%; GI50 (UACC-62): 1.01 µM; TGI (UACC-62): 2.37 µM; CC50 (UACC-62): 5.55 µM; growth at 100 µM (NCI-H23): -58%; growth at 0.01 µM (IGROV-1 [8]): 114%; growth at 10 µM (OVCAR-8): -71%; growth at 10 µM (LOX IMVI): -88.3%

Source: ChEMBL document CHEMBL2040734, “Benzothiazoles: search for anticancer agents” (2012)
